Source: PubChem BioAssay
Hits are enriched below; roughly 1.9% of the tested compounds scored in any of these assays.
TDP2 inh: TDP2 (human) inhibition, absorbance primary screen | inhibition, % at 12.8 µM | O95551 | actives 0.34% (n = 370,000) | AID 720702 | recombinant TDP2, T5PNP hydrolysis, p-nitrophenol absorbance 415 nm;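 active = inhibition above the mean of all tested compounds plus 3 SD, set per campaign, cut at about 25% in these data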;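 note: 0% = DMSO with enzyme and 100% = buffer with substrate but no TDP2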
Target sequence (O95551 whole entry, looked up): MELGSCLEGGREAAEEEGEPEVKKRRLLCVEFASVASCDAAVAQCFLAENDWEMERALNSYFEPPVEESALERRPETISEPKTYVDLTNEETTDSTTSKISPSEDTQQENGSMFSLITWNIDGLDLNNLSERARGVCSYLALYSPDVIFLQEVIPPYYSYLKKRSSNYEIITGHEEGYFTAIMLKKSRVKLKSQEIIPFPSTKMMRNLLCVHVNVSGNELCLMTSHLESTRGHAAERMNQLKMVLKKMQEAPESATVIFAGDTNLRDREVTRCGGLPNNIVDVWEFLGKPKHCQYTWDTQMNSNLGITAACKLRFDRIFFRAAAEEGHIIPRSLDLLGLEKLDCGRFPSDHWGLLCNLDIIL
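Read-out basis: percent inhibition. System: recombinant human TDP2. Buffer or medium: Mg2+-containing Tris-HCl buffer, pH 7.5. Repeats: single replicate. Timing: reaction 2 h, 37 °C. Benchmarks: high control without enzyme, low control DMSO plus TDP2. Probe or stimulus: 5 mM T5PNP. Doses: 12.8 µM only. Measured by: epi absorbance of p-nitrophenol freed from T5PNP by hydrolysis.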
Casp6 inh: caspase-6 (human) enzyme inhibition | P55212 | actives 0.53% (n = 350,000) | inhibition, % at 12.5 µM | purified caspase-6, Z-VEID-R110 cleavage fluorescence;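 active = mean inhibition across replicates at least about 35%, with every replicate also reaching that limit, limit read from the data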;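 note: 0% = median of neutral control wells and 100% = no fluorescence left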
Target sequence (P55212 24-179 limits assumed): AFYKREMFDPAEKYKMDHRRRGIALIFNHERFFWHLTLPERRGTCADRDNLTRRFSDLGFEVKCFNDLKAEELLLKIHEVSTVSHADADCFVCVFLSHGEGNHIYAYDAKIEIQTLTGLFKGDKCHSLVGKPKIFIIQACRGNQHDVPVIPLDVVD
Target sequence (P55212 194-293 limits assumed): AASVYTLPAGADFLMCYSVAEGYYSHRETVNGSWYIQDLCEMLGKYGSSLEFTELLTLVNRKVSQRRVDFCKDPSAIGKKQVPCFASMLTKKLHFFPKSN
LEDGF integ inh: blocks HIV-1 LEDGF/p75-dependent DNA integration; TR-FRET IN-LEDGF/p75 DNA integration, Eu/Cy5; inhibition, % at 3.7 µM; actives 0.64% (n = 370,000);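 active = inhibition above the screen-wide mean plus 3 SD, cut at about 13% in these data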;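 note: signal is the Cy5 over europium emission ratio at 671 and 618 nm; 0% = plate median of compound wells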
UHRF1 MBD2 ctr: UHRF1 methyl-DNA binding inhibition; Q96T88; AID 687016; actives 0.75% (n = 370,000); UHRF1 binding to methylated oligo, TR-FRET; inhibition, % at 4.4 µM;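 note: UHRF1 SRA domain binding a hemimethylated CpG hairpin DNA probe; 0% = median of test compound wells and 100% = reference inhibitor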
NSD2 HMT inh: NSD2 (human) methyltransferase inhibition. NSD2 peptide methylation, AlphaScreen, 120 min. inhibition, % at 12.5 µM. actives 0.54% (n = 310,000). AID 743445; in the data active = inhibition above about 50%
MBD2 DNA inh: inhibitors of human MBD2 binding to methylated oligonucleotide | Q9UBB5 | TR-FRET | inhibition, % at 4.4 µM | actives 0.31% (n = 370,000) | AID 686964; in the data active = inhibition above about 13%
UHRF1 ctr MBD2: counter-screen for MBD2 inhibitors: human UHRF1 methylated DNA binding inhibitors. inhibition, % at 4.4 µM. actives 25% (n = 1,000). AID 720530. UHRF1 binding to methylated oligonucleotide, TR-FRET. shares compounds with MBD2 DNA inh;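 note: UHRF1 SRA domain binding a labeled hemimethylated CpG hairpin DNA; 0% = vehicle only and 100% = reference inhibitor with vehicle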
MBD2 confirm: confirmation of human MBD2-DBD methylated oligonucleotide binding inhibitors | AID 720531 | TR-FRET MBD2-DBD binding to methylated oligonucleotide | shares compounds with MBD2 DNA inh | actives 26% (n = 1,000) | inhibition, % at 4.4 µM; in the data active = inhibition above about 14%
* marks the source's active call; other numbers are inactive results. Cut-off read from the data, not from the text of the source, unless noted: active = inhibition above about 21%; inactive = the rest.

Screening COc1ccccc1NC(=O)N(C)C[C@H]1Oc2ncc(Br)cc2C(=O)N([C@H](C)CO)C[C@@H]1C returned Casp6 inh -4.1.
For Cc1ccc(-n2nc3c(N4CCC(C(=O)NCCc5ccco5)CC4)nnc(C)c3c2C)cc1 the results were TDP2 inh -5.3, Casp6 inh 0.2, LEDGF integ inh 2.1, UHRF1 MBD2 ctr 5.9, NSD2 HMT inh 18.7, MBD2 DNA inh 15.9*, UHRF1 ctr MBD2 1.4 and MBD2 confirm 4.5.
For CCN(CC)CCNC(=O)C1c2cc(OC)c(OC)cc2C(=O)N(C)C1c1cccs1 (stereo not drawn) the results were TDP2 inh -11.8, Casp6 inh 5.2, LEDGF integ inh -3.5, UHRF1 MBD2 ctr 0.2, NSD2 HMT inh 9.2, MBD2 DNA inh 42.3*, UHRF1 ctr MBD2 3.3 and MBD2 confirm 1.1.
`COc1ccc(-c2c(Cc3ccccc3)nc(NC(=O)c3ccccc3)n2C)cc1` gave TDP2 inh 7.1, LEDGF integ inh 13.2, UHRF1 MBD2 ctr 0.5 and MBD2 DNA inh 3.4.
Screening COc1ccc2nc3cc(Cl)ccc3c(Nc3cc(CN4CCCC4)c(O)c(CN4CCCC4)c3)c2n1 returned TDP2 inh 2.7, Casp6 inh 4.9, LEDGF integ inh 1.9, UHRF1 MBD2 ctr 72.1*, MBD2 DNA inh 55.1*, UHRF1 ctr MBD2 85.9* and MBD2 confirm 88.1*.
CC(C)NC(=O)N(C)C[C@H]1Oc2ccc(NC(=O)Nc3ccc(C(F)(F)F)cc3)cc2CC(=O)N([C@H](C)CO)C[C@H]1C was read as Casp6 inh 2.1.
Screening CCOc1ccc(NC2=CC(=O)CCC2)cc1 returned TDP2 inh 17.8, Casp6 inh 2.4, LEDGF integ inh 1.5, UHRF1 MBD2 ctr -3.4, NSD2 HMT inh 2.1 and MBD2 DNA inh -3.8.
O=C(c1ccc2c(c1)OCO2)N1CCCC1 was read as TDP2 inh 4.4, LEDGF integ inh 2.3, UHRF1 MBD2 ctr 7.5, NSD2 HMT inh -2.1 and MBD2 DNA inh 3.0.
For C=C(C)C(=O)Nc1cccc(C2=NOC3(C2)C[C@@H](C(N)=O)N(C(=O)/C=C/CC)C3)c1 (stereo partly drawn) the results were TDP2 inh -2.6, Casp6 inh 44.1*, LEDGF integ inh 8.9, UHRF1 MBD2 ctr 66.6*, MBD2 DNA inh 38.8*, UHRF1 ctr MBD2 69.0* and MBD2 confirm 43.0*.
`Nc1cc(Nc2ccccc2)ccn1` gave TDP2 inh 5.6, Casp6 inh -2.8, LEDGF integ inh -4.0, UHRF1 MBD2 ctr -0.6, NSD2 HMT inh -1.1, MBD2 DNA inh 44.4*, UHRF1 ctr MBD2 7.2 and MBD2 confirm 1.7.
For O=C(c1cccc(C(=O)N2CCN(c3ncccn3)CC2)c1)N1CCN(c2ncccn2)CC1 the results were TDP2 inh 0.5, LEDGF integ inh -6.0, UHRF1 MBD2 ctr 1.1, NSD2 HMT inh -1.0 and MBD2 DNA inh 2.3.
For COC(=O)c1ccccc1NC(=O)c1cc(-c2cccs2)on1 the results were TDP2 inh -7.6, Casp6 inh 1.7, LEDGF integ inh 1.0, UHRF1 MBD2 ctr -1.3, NSD2 HMT inh -0.7 and MBD2 DNA inh -1.1.
`CC(=O)OC[C@@H]1CN(Cc2ccccc2)C[C@H](n2ccc3c(N)ncnc32)O1` gave TDP2 inh -3.3, Casp6 inh 0.4, LEDGF integ inh -0.2, UHRF1 MBD2 ctr 1.2, NSD2 HMT inh -0.7, MBD2 DNA inh 35.8*, UHRF1 ctr MBD2 10.6 and MBD2 confirm 2.4.
O=C(COC(=O)c1ccccc1O)Nc1cccc2ccccc12 was read as TDP2 inh -2.5, Casp6 inh 0.6, LEDGF integ inh -0.7, UHRF1 MBD2 ctr 16.7, NSD2 HMT inh 0.6, MBD2 DNA inh 14.3*, UHRF1 ctr MBD2 9.0 and MBD2 confirm 1.6.
CCC(=O)c1ccc(OCC(=O)NCc2ccccc2CN2CCCC2)cc1 was read as TDP2 inh -4.1, Casp6 inh 6.5, LEDGF integ inh 4.9, UHRF1 MBD2 ctr 1.4, NSD2 HMT inh -5.2, MBD2 DNA inh 34.7*, UHRF1 ctr MBD2 6.5 and MBD2 confirm 3.2.
`C[C@H](CO)N1C[C@H](C)[C@H](CN(C)Cc2cncnc2)Oc2ncc(-c3cccc(F)c3)cc2C1=O` gave Casp6 inh -3.7.
CNC(C)C(=O)NC(C(=O)N1CCCC1C(=O)NNc1ccccc1)C(C)C (stereo not drawn) was read as TDP2 inh 9.2, Casp6 inh 1.5, LEDGF integ inh 11.4, UHRF1 MBD2 ctr 56.1*, MBD2 DNA inh 45.5*, UHRF1 ctr MBD2 8.5 and MBD2 confirm 2.1.
`CNc1c2cccc(C)c2nc2c(C(=O)NCCN(C)C)cccc12` gave TDP2 inh -1.6, Casp6 inh -29.7, LEDGF integ inh 7.7, UHRF1 MBD2 ctr 61.0*, NSD2 HMT inh 10.8, MBD2 DNA inh 90.8*, UHRF1 ctr MBD2 54.7* and MBD2 confirm 103.2*.
For CN1CCCN(C(=O)C2CCCN(C(=O)c3ccc4c(c3)NC(=O)CS4)C2)CC1 (stereo not drawn) the results were TDP2 inh -5.7, LEDGF integ inh 6.3, UHRF1 MBD2 ctr -0.1, NSD2 HMT inh 3.8, MBD2 DNA inh 25.3*, UHRF1 ctr MBD2 9.4 and MBD2 confirm 3.2.
For Cc1ccc(-n2[nH]c(C)c(C=NCc3ccncc3)c2=O)cc1 the results were TDP2 inh 15.1, Casp6 inh 3.4, LEDGF integ inh -0.6, UHRF1 MBD2 ctr -5.5, NSD2 HMT inh 2.1 and MBD2 DNA inh 0.4.
O=c1[nH]c(SCCOc2ccccc2F)nc2ccccc12 was read as TDP2 inh 2.0, Casp6 inh -4.2, LEDGF integ inh 2.1, UHRF1 MBD2 ctr 22.7*, NSD2 HMT inh 1.0, MBD2 DNA inh 13.9*, UHRF1 ctr MBD2 5.8 and MBD2 confirm 2.3.
For CO[C@H]1CN(C)C(=O)c2ccc(NC(=O)C3CC3)cc2OC[C@H](C)N(C(=O)c2cccnc2)C[C@@H]1C the results were Casp6 inh 2.3.
CCc1cccc(NC(=O)CNC(=O)N2CC(=O)Nc3ccccc32)c1 was read as TDP2 inh -6.5, Casp6 inh 1.1, LEDGF integ inh 0.8, UHRF1 MBD2 ctr 0.1, NSD2 HMT inh -1.1, MBD2 DNA inh 13.8*, UHRF1 ctr MBD2 4.2 and MBD2 confirm 2.6.
`COc1ccc(CN(C)C[C@H]2Oc3c(NC(=O)c4ccc(-c5nccs5)cc4)cccc3C(=O)N([C@@H](C)CO)C[C@@H]2C)cc1` gave Casp6 inh -0.4.
